Reference: ChEMBL document CHEMBL2390927, “Design, synthesis and antimicrobial evaluation of novel benzimidazole type of Fluconazole analogues and their synergistic effects with Chloromycin, Norfloxacin and Fluconazole” (2013)
Converted amounts (≈) assume the structure as drawn.

Key:
[1] = system: Candida; test: Antifungal activity against Candida mycoderma after 24 hrs by two-fold serial dilution method; assay type: functional
Outline: (§1)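 Spore suspension in sterile distilled water from one-day-old cultures on Sabouraud agar, final 1–5 × 10³ spore mL⁻¹. Compound stocks diluted in sterile RPMI 1640 as two-fold serial dilutions in microdilution plates. MIC is the lowest concentration completely inhibiting growth. Growth monitored visually and spectrophotometrically, in triplicate.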

[2] = system: Candida albicans; test: Antifungal activity against Candida albicans ATCC 76615 after 24 hrs by two-fold serial dilution method; assay type: functional; settings: ATCC 76615, 24 h; outline: as §1
[3] = system: Salmonella typhi; test: Antibacterial activity against Bacillus typhi after 24 hrs by two-fold serial dilution method; assay type: functional, Salmonella enterica subsp. enterica serovar Typhi; settings: Salmonella enterica
Outline: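 Two-fold serial dilution in 96-well plates following NCCLS; compounds dissolved in DMSO as stocks, then diluted in Mueller-Hinton broth; bacterial suspension adjusted with sterile saline to 1 × 10⁵ CFU; MIC taken as lowest concentration completely inhibiting growth, monitored visually and spectrophotometrically; DMSO-plus-inoculum well as solvent control; triplicate.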

[4] = system: Pseudomonas aeruginosa; test: Antibacterial activity against Pseudomonas aeruginosa ATCC 27853 after 24 hrs by two-fold serial dilution method; assay type: functional; settings: ATCC 27853, 24 h
Outline: (§2)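 MIC taken as the lowest concentration giving complete growth inhibition, by standard two-fold serial dilution in 96-well plates following NCCLS. Stocks in DMSO, diluted in Mueller–Hinton broth. Inoculum adjusted with sterile saline to 1 × 10⁵ CFU. DMSO with inoculum and no drug served as solvent control. Growth read visually and spectrophotometrically, in triplicate.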

[5] = system: Escherichia coli; test: Antibacterial activity against Escherichia coli JM109 after 24 hrs by two-fold serial dilution method; assay type: functional; settings: JM109, 24 h
[6] = system: Bacillus; test: Antibacterial activity against Bacillus proteus ATCC 13315 after 24 hrs by two-fold serial dilution method; assay type: functional; settings: ATCC 13315, 24 h; outline: as §2
[7] = system: Micrococcus luteus; test: Antibacterial activity against Micrococcus luteus ATCC 4698 after 24 hrs by two-fold serial dilution method; assay type: functional; settings: ATCC 4698, 24 h; outline: as §2
[8] = system: Bacillus subtilis; test: Antibacterial activity against Bacillus subtilis ATCC 21216 after 24 hrs by two-fold serial dilution method; assay type: functional; settings: ATCC 21216, 24 h; outline: as §2
[9] = system: Staphylococcus aureus; test: Antibacterial activity against methicillin-resistant Staphylococcus aureus N315 after 24 hrs by two-fold serial dilution method; assay type: functional; settings: N315, 24 h
[10] = system: Staphylococcus aureus; test: Antibacterial activity against Staphylococcus aureus ATCC 6538 after 24 hrs by two-fold serial dilution method; assay type: functional; settings: ATCC 6538, 24 h
[11] = system: Aspergillus flavus; test: Antifungal activity against Aspergillus flavus after 24 hrs by two-fold serial dilution method; assay type: functional; outline: as §1
[12] = system: Cyberlindnera jadinii; test: Antifungal activity against Candida utilis after 24 hrs by two-fold serial dilution method; assay type: functional; settings: Williopsis jadinii; outline: as §1
[13] = system: Saccharomyces cerevisiae; test: Antifungal activity against Saccharomyces cerevisiae after 24 hrs by two-fold serial dilution method; assay type: functional; outline: as §1

Row | Compound | MIC [1] [µg/mL] | MIC [2] [µg/mL] | MIC [3] [µg/mL] | MIC [4] [µg/mL] | MIC [5] [µg/mL] | MIC [6] [µg/mL] | MIC [7] [µg/mL] | MIC [8] [µg/mL] | MIC [9] [µg/mL] | MIC [10] [µg/mL] | MIC [11] [µg/mL] | MIC [12] [µg/mL] | MIC [13] [µg/mL]
1 | Fc1ccc(NCc2nc3ccccc3[nH]2)c(F)c1 | 32 (≈ 123 µM) | 64 (≈ 247 µM) | 32 (≈ 123 µM) | 64 (≈ 247 µM) | 16 (≈ 61.7 µM) | 16 (≈ 61.7 µM) | 64 (≈ 247 µM) | 32 (≈ 123 µM) | 64 (≈ 247 µM) | 16 (≈ 61.7 µM) | 64 (≈ 247 µM) | 32 (≈ 123 µM) | 32 (≈ 123 µM)
2 | Clc1ccc(NCc2nc3ccccc3[nH]2)c(Cl)c1 | 32 (≈ 110 µM) | 32 (≈ 110 µM) | 128 (≈ 438 µM) | 64 (≈ 219 µM) | 32 (≈ 110 µM) | 64 (≈ 219 µM) | 64 (≈ 219 µM) | 32 (≈ 110 µM) | 64 (≈ 219 µM) | 64 (≈ 219 µM) | 64 (≈ 219 µM) | 32 (≈ 110 µM) | 64 (≈ 219 µM)
3 | CCCN(Cc1nc2ccccc2[nH]1)c1ccc(C)cc1 | 128 (≈ 458 µM) | 128 (≈ 458 µM) | 128 (≈ 458 µM) | 256 (≈ 916 µM) | 128 (≈ 458 µM) | 128 (≈ 458 µM) | 128 (≈ 458 µM) | 64 (≈ 229 µM) | 256 (≈ 916 µM) | 128 (≈ 458 µM) | 128 (≈ 458 µM) | 64 (≈ 229 µM) | 128 (≈ 458 µM)
4 | CCCCCCN(Cc1nc2ccccc2[nH]1)c1ccc(C)cc1 | 128 (≈ 398 µM) | 64 (≈ 199 µM) | 64 (≈ 199 µM) | 64 (≈ 199 µM) | 256 (≈ 796 µM) | 256 (≈ 796 µM) | 64 (≈ 199 µM) | 128 (≈ 398 µM) | 128 (≈ 398 µM) | 128 (≈ 398 µM) | 64 (≈ 199 µM) | 128 (≈ 398 µM) | 64 (≈ 199 µM)
5 | CCCCCCCCN(Cc1nc2ccccc2[nH]1)c1ccc(C)cc1 | 32 (≈ 91.6 µM) | 16 (≈ 45.8 µM) | 64 (≈ 183 µM) | 16 (≈ 45.8 µM) | 128 (≈ 366 µM) | 64 (≈ 183 µM) | 128 (≈ 366 µM) | 16 (≈ 45.8 µM) | 128 (≈ 366 µM) | 32 (≈ 91.6 µM) | 64 (≈ 183 µM) | 32 (≈ 91.6 µM) | 16 (≈ 45.8 µM)
6 | CCCCCCCCCCN(Cc1nc2ccccc2[nH]1)c1ccc(C)cc1 | 128 (≈ 339 µM) | 64 (≈ 170 µM) | 128 (≈ 339 µM) | 128 (≈ 339 µM) | 128 (≈ 339 µM) | 256 (≈ 678 µM) | 128 (≈ 339 µM) | 64 (≈ 170 µM) | 64 (≈ 170 µM) | 128 (≈ 339 µM) | 64 (≈ 170 µM) | 64 (≈ 170 µM) | 32 (≈ 84.8 µM)
7 | CCCCCCCCCCCCN(Cc1nc2ccccc2[nH]1)c1ccc(C)cc1 | 16 (≈ 39.4 µM) | 64 (≈ 158 µM) | 64 (≈ 158 µM) | 128 (≈ 316 µM) | 128 (≈ 316 µM) | 64 (≈ 158 µM) | 64 (≈ 158 µM) | 128 (≈ 316 µM) | 128 (≈ 316 µM) | 64 (≈ 158 µM) | 64 (≈ 158 µM) | 32 (≈ 78.9 µM) | 64 (≈ 158 µM)
8 | CCCCCCCCCCCCCCCCCCN(Cc1nc2ccccc2[nH]1)c1ccc(C)cc1 | 32 (≈ 65.3 µM) | 32 (≈ 65.3 µM) | 64 (≈ 131 µM) | 64 (≈ 131 µM) | 256 (≈ 523 µM) | 64 (≈ 131 µM) | 256 (≈ 523 µM) | 64 (≈ 131 µM) | 128 (≈ 261 µM) | 128 (≈ 261 µM) | 64 (≈ 131 µM) | 32 (≈ 65.3 µM) | 64 (≈ 131 µM)
